Tests used:
[1] = Displacement of [3H]muscimol from GABAA in rat synaptic membrane in presence of 10% DMSO by scintillation counting; format: cell membranes
[2] = Displacement of [3H]muscimol from GABAA in rat synaptic membrane by scintillation counting; format: cell membranes
Outline: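 Rat brain synaptic membrane preparations; native GABAA receptor binding measured by displacement of [3H]muscimol. Ki reported as mean [mean pKi ± SEM] of three to four independent experiments.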

[3] = biological target: T1, GABA-A receptor; alpha-1/beta-2/gamma-2 (Homo sapiens, UniProt P14867+P18507+P47870); test: Antagonist activity at human GABAA alpha-1-beta-2-gamma-2 receptor expressed in mouse tsA201 cells by FMP red assay; format: functional, cell-based
T1 sequence (P14867 whole entry): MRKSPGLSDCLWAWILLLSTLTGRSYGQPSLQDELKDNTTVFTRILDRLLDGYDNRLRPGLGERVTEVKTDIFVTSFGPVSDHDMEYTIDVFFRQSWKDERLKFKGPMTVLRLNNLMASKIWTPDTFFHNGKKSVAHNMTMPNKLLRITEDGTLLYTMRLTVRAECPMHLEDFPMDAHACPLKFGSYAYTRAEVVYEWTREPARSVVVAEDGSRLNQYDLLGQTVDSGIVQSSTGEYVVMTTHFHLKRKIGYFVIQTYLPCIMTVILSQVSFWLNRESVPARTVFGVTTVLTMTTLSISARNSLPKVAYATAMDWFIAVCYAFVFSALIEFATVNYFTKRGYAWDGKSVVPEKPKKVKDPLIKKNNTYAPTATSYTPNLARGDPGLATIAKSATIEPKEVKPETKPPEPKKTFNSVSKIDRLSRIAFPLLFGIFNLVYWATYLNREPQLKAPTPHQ
T1 sequence (P47870 whole entry): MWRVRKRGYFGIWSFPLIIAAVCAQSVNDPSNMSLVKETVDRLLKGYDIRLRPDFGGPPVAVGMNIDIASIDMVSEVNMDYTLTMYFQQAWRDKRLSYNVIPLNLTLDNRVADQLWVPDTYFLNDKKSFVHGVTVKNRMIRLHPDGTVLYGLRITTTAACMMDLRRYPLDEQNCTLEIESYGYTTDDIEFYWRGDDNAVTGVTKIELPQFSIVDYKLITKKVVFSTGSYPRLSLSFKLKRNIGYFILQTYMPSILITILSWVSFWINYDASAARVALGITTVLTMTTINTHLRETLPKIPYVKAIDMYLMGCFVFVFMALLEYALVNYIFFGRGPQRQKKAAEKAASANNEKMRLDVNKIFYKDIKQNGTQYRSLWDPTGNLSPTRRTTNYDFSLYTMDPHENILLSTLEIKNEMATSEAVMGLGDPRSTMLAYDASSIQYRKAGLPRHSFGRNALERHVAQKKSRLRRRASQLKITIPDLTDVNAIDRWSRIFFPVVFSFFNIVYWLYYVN
T1 sequence (P18507 whole entry): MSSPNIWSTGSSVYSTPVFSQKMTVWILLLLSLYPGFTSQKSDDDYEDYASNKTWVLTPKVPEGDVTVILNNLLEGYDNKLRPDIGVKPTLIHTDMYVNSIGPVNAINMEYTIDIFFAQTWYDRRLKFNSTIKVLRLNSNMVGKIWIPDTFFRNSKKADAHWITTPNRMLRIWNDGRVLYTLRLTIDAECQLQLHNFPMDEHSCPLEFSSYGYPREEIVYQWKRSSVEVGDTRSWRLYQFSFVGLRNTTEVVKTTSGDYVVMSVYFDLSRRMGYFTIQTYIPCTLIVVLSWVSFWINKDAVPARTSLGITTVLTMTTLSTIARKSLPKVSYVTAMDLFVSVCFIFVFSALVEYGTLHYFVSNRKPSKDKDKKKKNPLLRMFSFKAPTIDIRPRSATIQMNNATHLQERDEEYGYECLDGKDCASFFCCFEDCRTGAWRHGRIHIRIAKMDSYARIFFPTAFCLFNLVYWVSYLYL
Outline: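 Human α1β2γ2S GABAA receptor transiently expressed in tsA201 cells; FLIPR membrane potential (FMP) red assay. […] Compounds tested up to 500 μM. Values given as IC50 [pIC50 ± SEM].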

[4] = biological target: T1, GABA-A receptor; alpha-1/beta-2/gamma-2; test: Agonist activity at human GABAA alpha-1-beta-2-gamma-2 receptor expressed in mouse tsA201 cells at < 500 uM by FMP red assay; format: functional, cell-based
Outline: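 Human α1β2γ2S GABA-A receptor transiently expressed in tsA201 cells; agonist-mode FLIPR membrane potential (FMP) red assay measuring the fluorescence change in membrane potential; compounds tested at concentrations up to 500 μM.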

Row | Ki [1] | pKi [1] | Ki [2] | IC50 [3] | pKi [2] | Compound | IC50 ([4]; read-out: IC50) | IC50 ([4]; read-out: pIC50 (converted))
1 | 22 nM | 7.66 | – | – | – | Br.On1nc(Cc2ccc3ccccc3c2)c(C2CCNCC2)c1-c1ccccc1 | – | –
2 | – | – | 49 nM | 1800 nM | – | Oc1noc(C2CCNCC2)c1Cc1ccc2ccccc2c1 | – | –
3 | – | – | 360 nM | 8300 nM | 6.45 | Cl.On1cc(C2CCNCC2)c(Cc2ccccc2)n1 | – | –
4 | – | – | 33 nM | 790 nM | 7.48 | Cl.On1ncc(C2CCNCC2)c1Cc1ccc2ccccc2c1 | – | –
5 | – | – | 320 nM | 1400 nM | 6.5 | Br.Cc1ccc(-c2nn(O)cc2C2CCNCC2)cc1 | – | –
6 | 9.5 nM | 8.07 | – | 480 nM | – | Cl.On1ncc(C2CCNCC2)c1Cc1ccc2ccccc2c1Br | – | –
7 | – | – | 10 nM | 78 nM | – | Oc1noc(C2CCNCC2)c1-c1cccc(-c2ccccc2)c1 | – | –
8 | – | – | 220 nM | – | – | Oc1noc(C2CCNCC2)c1-c1ccccc1 | – | –
9 | – | – | 240 nM | 1900 nM | 6.62 | Cc1cccc(-c2nn(O)cc2C2CCNCC2)c1.Cl | – | –
10 | – | – | 3 nM | 170 nM | 8.55 | Br.On1cc(C2CCNCC2)c(Cc2ccc3ccccc3c2)n1 | – | –
11 | – | – | 22 nM | 150 nM | 7.65 | Br.On1ncc(C2CCNCC2)c1-c1ccccc1 | – | –
12 | 1500 nM | 5.84 | – | 3200 nM | – | Cl.On1nc(-c2ccccc2)c(C2CCNCC2)c1Cc1ccc2ccccc2c1 | – | –
13 | – | – | 30 nM | 210 nM | 7.55 | Cl.On1cc(C2CCNCC2)c(-c2cccc(-c3ccccc3)c2)n1 | – | –
14 | – | – | 420 nM | 1400 nM | 6.39 | Br.On1cc(C2CCNCC2)c(-c2ccc(-c3ccccc3)cc2)n1 | – | –
15 | – | – | 270 nM | 1900 nM | 6.57 | Br.On1cc(C2CCNCC2)c(-c2ccccc2)n1 | – | –
16 | – | – | 10 nM | – | – | Oc1noc(C2CCNCC2)c1Cc1ccc2ccccc2c1Br | – | –
17 | – | – | 670 nM | 2600 nM | 6.17 | Cc1ccccc1-c1nn(O)cc1C1CCNCC1.Cl | – | –
18 | – | – | – | 24 nM | – | Cl.On1ncc(C2CCNCC2)c1-c1cccc(-c2ccccc2)c1 | – | –

Row | Compound | Ki [1] | pKi [1] | Ki [2] | IC50 [3] | pKi [2] | IC50 ([4]; read-out: IC50) | IC50 ([4]; read-out: pIC50 (converted))
19 | Cl.On1cc(C2CCNCC2)cn1 | – | – | 10000 nM | – | 4.99 | > 500000 nM | > 501000 nM
20 | Br.Cc1nn(O)cc1C1CCNCC1 | – | – | 5000 nM | 66000 nM | 5.31 | – | –

— ChEMBL document CHEMBL1156234, “Novel 4-(piperidin-4-yl)-1-hydroxypyrazoles as gamma-aminobutyric acid(A) receptor ligands: synthesis, pharmacology, and structure-activity relationships” (J Med Chem, 2010)
